Measurements published in ChEMBL document CHEMBL1149615, “Design, synthesis, and biological evaluation of LNA nucleosides as adenosine A3 receptor ligands” (Bioorg Med Chem, 2007).
pEC50, pIC50: −log10 of the molar value.

Key:
Format in all cases: functional
[1] = target: T1, Adenosine receptor A3 (Homo sapiens) (UniProt P0DMS8); assay: (§1) Antagonist activity at human adenosine A3 receptor after 15 to 30 mins
T1 sequence (whole entry): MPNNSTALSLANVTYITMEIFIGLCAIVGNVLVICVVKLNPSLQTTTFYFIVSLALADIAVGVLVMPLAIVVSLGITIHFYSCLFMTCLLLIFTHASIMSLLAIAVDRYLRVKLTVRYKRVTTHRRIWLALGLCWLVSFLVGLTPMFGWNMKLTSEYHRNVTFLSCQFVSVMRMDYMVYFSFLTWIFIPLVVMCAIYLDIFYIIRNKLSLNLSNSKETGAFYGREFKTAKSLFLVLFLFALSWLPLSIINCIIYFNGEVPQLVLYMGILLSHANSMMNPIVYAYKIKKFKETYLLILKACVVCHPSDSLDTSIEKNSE

[2] = target: T2, Adenosine receptor A3 (Homo sapiens, UniProt P0DMS8); assay: as §1
T2 sequence (P0DMS8 whole entry): T1 sequence (whole entry)

[3] = target: T2, Adenosine receptor A3; assay: Agonist activity at human adenosine A3 receptor after 15 to 30 mins
Procedure, shortened: (§2)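 AequoScreen cells expressing recombinant human A3 receptor and Gα16 were cultured at least one week, harvested with PBS-EDTA, and loaded overnight at room temperature with coelenterazine H in DMEM-F12 with 0.1% BSA. Cells were injected onto compound and aequorin luminescence was read. Duplicates at 100 µM–0.01 nM (eight concentrations) were normalised to saturating (EC100) IB-MECA to give EC50.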

[4] = target: T1, Adenosine receptor A3 (Homo sapiens); assay: Agonist activity at human adenosine A3 receptor after 15 to 30 mins relative to IB-MECA; procedure, shortened: as §2
[5] = target: T3, Adenosine receptor A1 (Homo sapiens, UniProt P30542); assay: Agonist activity at human adenosine A1 receptor
T3 sequence (P30542 whole entry): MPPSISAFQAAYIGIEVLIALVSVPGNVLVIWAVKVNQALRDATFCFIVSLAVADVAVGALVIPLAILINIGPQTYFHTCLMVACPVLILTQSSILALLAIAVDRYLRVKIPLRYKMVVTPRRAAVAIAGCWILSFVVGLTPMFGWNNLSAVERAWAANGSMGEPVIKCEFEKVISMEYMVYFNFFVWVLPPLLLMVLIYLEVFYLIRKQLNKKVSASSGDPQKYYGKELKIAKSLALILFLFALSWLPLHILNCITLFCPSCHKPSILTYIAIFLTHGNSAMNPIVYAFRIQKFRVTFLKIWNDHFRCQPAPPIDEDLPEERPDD
Procedure, shortened: (§3)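 Clones coexpressing mitochondrial apoaequorin and Gα16 were collected in PBS with 5 mM EDTA. They were loaded with 5 µM coelenterazine H for 4 h at room temperature, washed, and mixed with compound, and aequorin light was recorded for 30 s. Duplicates at eight concentrations from 3000 to 1 nM were fitted by sigmoidal nonlinear regression and expressed as percent of agonist response.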

[6] = target: T3, Adenosine receptor A1; assay: Antagonist activity at human adenosine A1 receptor; procedure, shortened: as §3

SMILES	Imax [1]	pIC50 [2]	pEC50 [3]	Emax [4]	pEC50 [5]	pIC50 [6]
CNC(=O)[C@@]12CO[C@@H]([C@H](n3cnc4c(N)ncnc43)O1)[C@@H]2O	–	< 4.00	< 4.00	–	–	–
CO[C@@H]1[C@H](O)[C@@H](CO)O[C@H]1n1cnc2c(N)ncnc21	100%	7.82	< 4.00	–	< 5.52	< 5.52
Nc1ncnc2c1ncn2[C@@H]1O[C@@]2(CO)CN[C@@H]1[C@@H]2O	–	< 4.00	< 4.00	–	–	–
CNC(=O)[C@H]1O[C@@H](n2cnc3c(N)ncnc32)[C@H](OC)[C@@H]1O	–	–	6.34	100%	–	–
CNC(=O)[C@@]12CN[C@@H]([C@H](n3cnc4c(N)ncnc43)O1)[C@@H]2O	100%	6.77	< 4.00	–	–	–

Second part, the compound after the results:

Imax [1]	pIC50 [2]	pEC50 [3]	Emax [4]	pEC50 [5]	pIC50 [6]	SMILES
100%	6.82	< 4.00	–	–	–	OC[C@@]12CO[C@@H]([C@H](n3cnc4c(NCc5cccc(I)c5)ncnc43)O1)[C@@H]2O
–	–	8.72	100%	< 5.52	< 5.52	CNC(=O)[C@H]1O[C@@H](n2cnc3c(NCc4cccc(I)c4)ncnc32)[C@H](OC)[C@@H]1O
100%	–	< 4.00	–	< 5.52	< 5.52	CNC(=O)[C@@]12CN[C@@H]([C@H](n3cnc4c(NCc5cccc(I)c5)ncnc43)O1)[C@@H]2O
100%	8.77	< 4.00	–	< 5.52	< 5.52	CO[C@@H]1[C@H](O)[C@@H](CO)O[C@H]1n1cnc2c(NCc3cccc(I)c3)ncnc21
–	< 4.00	< 4.00	–	–	–	CNC(=O)[C@@]12CO[C@@H]([C@H](n3cnc4c(NCc5cccc(I)c5)ncnc43)O1)[C@@H]2O
–	< 4.00	< 4.00	–	–	–	Nc1ncnc2c1ncn2[C@@H]1O[C@@]2(CO)CO[C@@H]1[C@@H]2O
100%	8.09	< 4.00	–	< 5.52	< 5.52	OC[C@@]12CN[C@@H]([C@H](n3cnc4c(NCc5cccc(I)c5)ncnc43)O1)[C@@H]2O
